Results reported in ChEMBL document CHEMBL3352010, “Synthesis and Pharmacology of a Novel κ Opioid Receptor (KOR) Agonist with a 1,3,5-Trioxazatriquinane Skeleton” (ACS Med Chem Lett, 2014).

Key:
[1] = molecular target: Mu-type opioid receptor (Mus musculus, UniProt P42866); assay: Displacement of [3H]DAMGO from mu opioid receptor in mouse whole brain without cerebellum
[2] = molecular target: Delta-type opioid receptor (Mus musculus, UniProt P32300); assay: Displacement of [3H]DPDPE from delta opioid receptor in mouse whole brain without cerebellum
[3] = molecular target: T1, Kappa-type opioid receptor (Homo sapiens, UniProt P41145); assay: Agonist activity at human kappa opioid receptor expressed in CHO cells assessed as stimulation of [35S]-GTPgammaS binding; format: functional, cell-based
[4] = molecular target: Kappa-type opioid receptor (Cavia porcellus, UniProt P41144); assay: Displacement of [3H]U69593 from kappa opioid receptor in guinea pig cerebellum
[5] = molecular target: T1, Kappa-type opioid receptor; assay: Agonist activity at human kappa opioid receptor expressed in CHO cells assessed as stimulation of [35S]-GTPgammaS binding relative to U69593; format: functional, cell-based
[6] = test system: Mus musculus; assay: Analgesic activity in sc dosed mouse assessed as inhibition of acetic acid-induced writhing response treated 15 mins before acetic acid challenge measured after 10 mins; format: functional
Summary of the method: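 Test agent given s.c. to mice; 15 min later, 0.6% acetic acid i.p. at 10 mL/kg. After a 10 min delay, abdominal constrictions were counted over the next 10 min. 8 mice per group; group means ± SEM; ED50 taken from the dose-response. Statistics by one-way ANOVA with Bonferroni test versus vehicle.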

[7] = molecular target: T2, Delta-type opioid receptor (Homo sapiens, UniProt P41143); assay: Agonist activity at human delta opioid receptor expressed in CHO cells assessed as stimulation of [35S]-GTPgammaS binding relative to DPDPE; format: functional, cell-based
[8] = molecular target: T2, Delta-type opioid receptor; assay: Agonist activity at human delta opioid receptor expressed in CHO cells assessed as stimulation of [35S]-GTPgammaS binding; format: functional, cell-based

Chain of Kappa-type opioid receptor (Cavia porcellus, UniProt P41144) (P41144 whole entry): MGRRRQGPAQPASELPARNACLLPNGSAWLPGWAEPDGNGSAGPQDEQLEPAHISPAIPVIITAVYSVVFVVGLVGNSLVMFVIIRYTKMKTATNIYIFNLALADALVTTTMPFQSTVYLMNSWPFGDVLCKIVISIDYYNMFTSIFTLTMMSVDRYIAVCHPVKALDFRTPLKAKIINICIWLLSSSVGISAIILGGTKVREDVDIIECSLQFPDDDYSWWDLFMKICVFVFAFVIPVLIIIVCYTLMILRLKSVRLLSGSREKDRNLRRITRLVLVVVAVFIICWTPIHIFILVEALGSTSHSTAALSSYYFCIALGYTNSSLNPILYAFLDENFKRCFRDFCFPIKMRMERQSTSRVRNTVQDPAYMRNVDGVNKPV
Chain of Mu-type opioid receptor (P42866 whole entry): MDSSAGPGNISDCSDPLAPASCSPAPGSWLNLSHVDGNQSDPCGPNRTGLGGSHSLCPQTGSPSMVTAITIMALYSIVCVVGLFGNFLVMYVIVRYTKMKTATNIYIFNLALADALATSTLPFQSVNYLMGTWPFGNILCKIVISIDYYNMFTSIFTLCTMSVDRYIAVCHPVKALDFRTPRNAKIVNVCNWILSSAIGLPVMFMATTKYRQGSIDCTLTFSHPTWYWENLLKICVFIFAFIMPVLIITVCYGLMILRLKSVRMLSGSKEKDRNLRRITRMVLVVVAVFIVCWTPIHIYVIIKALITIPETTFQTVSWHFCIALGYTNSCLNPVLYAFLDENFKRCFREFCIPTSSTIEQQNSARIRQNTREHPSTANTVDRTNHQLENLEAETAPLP
Chain of Delta-type opioid receptor (Mus musculus, UniProt P32300) (P32300 whole entry): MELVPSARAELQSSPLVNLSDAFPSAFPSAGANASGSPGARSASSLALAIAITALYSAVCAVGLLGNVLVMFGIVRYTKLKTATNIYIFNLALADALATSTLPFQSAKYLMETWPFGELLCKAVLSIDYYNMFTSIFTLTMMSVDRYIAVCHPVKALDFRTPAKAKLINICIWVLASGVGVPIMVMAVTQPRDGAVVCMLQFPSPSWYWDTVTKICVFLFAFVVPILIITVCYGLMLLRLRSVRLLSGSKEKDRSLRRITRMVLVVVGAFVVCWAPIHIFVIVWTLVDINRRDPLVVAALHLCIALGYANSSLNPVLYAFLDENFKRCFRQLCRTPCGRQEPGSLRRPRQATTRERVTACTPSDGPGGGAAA
T1 sequence (P41145 whole entry): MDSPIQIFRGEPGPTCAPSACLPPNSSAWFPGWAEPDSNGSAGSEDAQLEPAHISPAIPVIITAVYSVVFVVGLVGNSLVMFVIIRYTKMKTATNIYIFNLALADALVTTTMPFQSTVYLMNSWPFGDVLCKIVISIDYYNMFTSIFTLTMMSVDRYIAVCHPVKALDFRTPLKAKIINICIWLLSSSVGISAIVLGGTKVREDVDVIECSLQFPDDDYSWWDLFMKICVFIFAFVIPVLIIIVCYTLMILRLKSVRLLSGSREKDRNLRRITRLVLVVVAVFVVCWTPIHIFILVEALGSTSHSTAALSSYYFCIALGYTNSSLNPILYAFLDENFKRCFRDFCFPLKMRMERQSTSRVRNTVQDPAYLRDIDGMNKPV
T2 sequence (P41143 whole entry): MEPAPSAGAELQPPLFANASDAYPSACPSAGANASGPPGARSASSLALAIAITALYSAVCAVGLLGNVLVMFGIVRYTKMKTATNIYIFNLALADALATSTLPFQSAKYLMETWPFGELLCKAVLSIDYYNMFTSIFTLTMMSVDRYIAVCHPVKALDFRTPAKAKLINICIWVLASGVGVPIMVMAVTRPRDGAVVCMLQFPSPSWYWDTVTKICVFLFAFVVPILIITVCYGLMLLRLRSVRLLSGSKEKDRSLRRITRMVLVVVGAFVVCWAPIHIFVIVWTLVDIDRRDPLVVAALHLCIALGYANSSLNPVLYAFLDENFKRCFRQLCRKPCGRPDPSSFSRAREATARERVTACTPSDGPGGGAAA

| Compound | Ki [1] | Ki [2] | Ki [4] | further results |
| --- | --- | --- | --- | --- |
| C[C@@]1(c2cccc(O)c2)O[C@H]2CO[C@@H]3N2[C@H]1O[C@]3(C)c1cccc(O)c1 (relative stereo) [listing 1 of 2 here] | > 1000 nM | > 1000 nM | 6.09 nM | EC50 [3]: 97.5 nM |
| C[C@@]1(c2cccc(O)c2)O[C@H]2CO[C@@H]3N2[C@H]1O[C@]3(C)c1cccc(O)c1 (relative stereo) [listing 2 of 2 here] | – | – | – | Emax [5]: 98.2% |
| C[C@@]1(c2cccc(O)c2)O[C@H]2CO[C@H]3CO[C@@H]1N32 (relative stereo) | > 1000 nM | > 1000 nM | > 1000 nM | – |
| C[C@]1(c2cccc(O)c2)O[C@H]2CO[C@H]3CO[C@@H]1N32 (relative stereo) | > 1000 nM | > 1000 nM | > 1000 nM | – |
| C[C@@]1(c2cccc(O)c2)O[C@@H]2N3[C@H](CO[C@H]31)O[C@]2(C)c1cccc(O)c1 (relative stereo) | > 1000 nM | > 1000 nM | > 1000 nM | – |
| CC1(c2cccc(O)c2)OC2COC3N2C1OC3(C)c1cccc(O)c1 (stereo not given) | 293 nM | 651 nM | > 1000 nM | – |
| C[C@@]1(c2cccc(O)c2)O[C@@H]2N3[C@H]1O[C@](C)(c1cccc(O)c1)[C@@H]3O[C@]2(C)c1cccc(O)c1 (relative stereo) | 928 nM | > 1000 nM | > 1000 nM | – |
| C[C@@]1(c2cccc(O)c2)O[C@H]2CO[C@@H]3N2[C@H]1O[C@@]3(C)c1cccc(O)c1 (relative stereo) | 735 nM | > 1000 nM | 793 nM | – |
| C[C@@]1(c2cccc(O)c2)O[C@@H]2N3[C@H]1O[C@](C)(c1cccc(O)c1)[C@@H]3O[C@@]2(C)c1cccc(O)c1 (relative stereo) | 652 nM | > 1000 nM | 667 nM | – |
| COc1cccc([C@@]2(C)O[C@@H]3N4[C@H](CO[C@H]42)O[C@@]3(C)c2cccc(O)c2)c1 (relative stereo) | > 1000 nM | > 1000 nM | 52.8 nM | – |
| C[C@@]1(c2cccc(O)c2)O[C@@H]2N3[C@H]1O[C@@](C)(c1cccc(O)c1)[C@@H]3O[C@@]2(C)c1cccc(O)c1 (relative stereo) | > 1000 nM | > 1000 nM | > 1000 nM | – |
| COc1cccc([C@]2(C)O[C@H]3CO[C@@H]4N3[C@H]2O[C@]4(C)c2cccc(O)c2)c1 (relative stereo) | > 1000 nM | > 1000 nM | > 1000 nM | – |
| C[C@@]1(c2cccc(O)c2)O[C@H]2CO[C@@H]3N2[C@H]1O[C@]3(C)c1cccc(O)c1 [listing 1 of 2 here] | – | – | – | Emax [5]: 96.8%; Activity [6]: Dose-dependent effect; Emax [7]: 23.4% |
| C[C@@]1(c2cccc(O)c2)O[C@H]2CO[C@@H]3N2[C@H]1O[C@]3(C)c1cccc(O)c1 [listing 2 of 2 here] | > 1000 nM | > 1000 nM | 4.63 nM | EC50 [8]: 83.7 nM; ED50 [6]: 3.5 mg/kg; EC50 [3]: 50.3 nM |
| COc1cccc([C@]2(C)O[C@H]3CO[C@@H]4N3[C@H]2O[C@]4(C)c2cccc(OC)c2)c1 (relative stereo) | > 1000 nM | > 1000 nM | > 1000 nM | – |
| C[C@]1(c2cccc(O)c2)O[C@H]2CO[C@@H]3N2[C@H]1O[C@]3(C)c1cccc(O)c1 (relative stereo) | > 1000 nM | > 1000 nM | > 1000 nM | – |
